From ChEMBL document CHEMBL4706651, “Peripheral Selective Oxadiazolylphenyl Alanine Derivatives as Tryptophan Hydroxylase 1 Inhibitors for Obesity and Fatty Liver Disease” (J Med Chem, 2021) come the findings set out here.

The inhibition is the drop in the measured response relative to a control, in per cent. Lower therefore signals little suppression.

Activity calls are given as the source filed them. The rule behind the calls is not given here.

For data set [1], the system named is Mus musculus. Nature of the data set: Anti-obesity activity in C57BL/6J mouse model of diet-induced obesity assessed as suppression of 5-HT levels in serum at 10 mg/kg, ip dosed daily for 1 week by LC-MS/MS analysis. It counts as functional, organism-based. As to conditions: time 1.0 weeks.
For data set [2], the system named is Mus musculus. Kind of data set: Anti-obesity activity in C57BL/6J mouse model of diet-induced obesity assessed as reduction in adipose tissues by measuring eWAT at 10 mg/kg, ip dosed daily for 8 weeks. The class given is functional, organism-based. In short, it runs like this: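 After eight weeks of daily ip dosing at 10 mg/kg with high-fat diet (60% fat calories) in C57BL/6J mice starting at 12 weeks, gross appearance of dissected eWAT, iWAT and BAT was photographed against a 1 cm × 1 cm grid.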

Another data set has as its target CYP2C9 (Homo sapiens, UniProt P11712). Nature of the data set: Inhibition of CYP2C9 (unknown origin) at 10 uM relative to control. The class given is ADME.
For data set [3], the system named is Mus musculus. Kind of data set: Anti-obesity activity in C57BL/6J mouse model of diet-induced obesity assessed as suppression of body weight gain at 10 mg/kg, ip dosed daily for 8 weeks […]. It counts as functional, organism-based.

Sequence of CYP2C9 (P11712 whole entry): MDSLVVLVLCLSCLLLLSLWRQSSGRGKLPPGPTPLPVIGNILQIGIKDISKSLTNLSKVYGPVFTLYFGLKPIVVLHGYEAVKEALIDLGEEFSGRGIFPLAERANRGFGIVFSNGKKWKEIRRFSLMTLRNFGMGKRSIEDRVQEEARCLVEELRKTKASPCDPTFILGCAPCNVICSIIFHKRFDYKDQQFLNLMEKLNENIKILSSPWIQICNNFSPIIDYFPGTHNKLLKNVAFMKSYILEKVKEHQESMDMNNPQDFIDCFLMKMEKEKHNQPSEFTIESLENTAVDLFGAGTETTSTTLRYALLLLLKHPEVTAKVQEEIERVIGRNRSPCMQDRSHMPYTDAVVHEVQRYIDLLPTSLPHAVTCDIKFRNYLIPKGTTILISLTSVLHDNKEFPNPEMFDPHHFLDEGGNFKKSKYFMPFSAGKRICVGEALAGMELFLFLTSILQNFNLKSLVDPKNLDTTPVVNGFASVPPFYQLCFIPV

Consider `COc1ccc(-c2nc(-c3ccc(C[C@H](N)C(=O)O)cc3)no2)cc1-c1ccc(O)cc1.Cl`, for which the outcome with Mus musculus [1], with Mus musculus [2] and in the data set with Mus musculus [3] was Active. This compound also returned an inhibition at 10 µM against CYP2C9 of less than 1%.
